IC50 and inhibition data for 31 compounds are collected here from ChEMBL document CHEMBL4257518, “Inhibition of O-GlcNAc transferase (OGT) by peptidic hybrids” (Medchemcomm, 2018).

Activity calls are given as the source filed them. The calls are words filed in the database; no cut-off is given here. Side chains are listed from the residue outwards. Peptide text beside a SMILES is read from it. * marks the point of attachment. X3 = O=c1ccn([C@@H]2O[C@H](COCCOCCN*)[C@@H](O)[C@H]2O)c(=O)[nH]1; X2 = O=c1ccn([C@@H]2O[C@H](COCCN*)[C@@H](O)[C@H]2O)c(=O)[nH]1; X1 = O=c1ccn([C@@H]2O[C@H](CN*)[C@@H](O)[C@H]2O)c(=O)[nH]1; X4 = O=C(c1cc(=O)[nH]c2ccccc12)*; 4Amb = NCc1ccc(C(=O)O)cc1

For assay [1], the target named is T1, UDP-N-acetylglucosamine--peptide N-acetylglucosaminyltransferase 110 kDa subunit (Homo sapiens, UniProt O15294).
T1 sequence (O15294 whole entry): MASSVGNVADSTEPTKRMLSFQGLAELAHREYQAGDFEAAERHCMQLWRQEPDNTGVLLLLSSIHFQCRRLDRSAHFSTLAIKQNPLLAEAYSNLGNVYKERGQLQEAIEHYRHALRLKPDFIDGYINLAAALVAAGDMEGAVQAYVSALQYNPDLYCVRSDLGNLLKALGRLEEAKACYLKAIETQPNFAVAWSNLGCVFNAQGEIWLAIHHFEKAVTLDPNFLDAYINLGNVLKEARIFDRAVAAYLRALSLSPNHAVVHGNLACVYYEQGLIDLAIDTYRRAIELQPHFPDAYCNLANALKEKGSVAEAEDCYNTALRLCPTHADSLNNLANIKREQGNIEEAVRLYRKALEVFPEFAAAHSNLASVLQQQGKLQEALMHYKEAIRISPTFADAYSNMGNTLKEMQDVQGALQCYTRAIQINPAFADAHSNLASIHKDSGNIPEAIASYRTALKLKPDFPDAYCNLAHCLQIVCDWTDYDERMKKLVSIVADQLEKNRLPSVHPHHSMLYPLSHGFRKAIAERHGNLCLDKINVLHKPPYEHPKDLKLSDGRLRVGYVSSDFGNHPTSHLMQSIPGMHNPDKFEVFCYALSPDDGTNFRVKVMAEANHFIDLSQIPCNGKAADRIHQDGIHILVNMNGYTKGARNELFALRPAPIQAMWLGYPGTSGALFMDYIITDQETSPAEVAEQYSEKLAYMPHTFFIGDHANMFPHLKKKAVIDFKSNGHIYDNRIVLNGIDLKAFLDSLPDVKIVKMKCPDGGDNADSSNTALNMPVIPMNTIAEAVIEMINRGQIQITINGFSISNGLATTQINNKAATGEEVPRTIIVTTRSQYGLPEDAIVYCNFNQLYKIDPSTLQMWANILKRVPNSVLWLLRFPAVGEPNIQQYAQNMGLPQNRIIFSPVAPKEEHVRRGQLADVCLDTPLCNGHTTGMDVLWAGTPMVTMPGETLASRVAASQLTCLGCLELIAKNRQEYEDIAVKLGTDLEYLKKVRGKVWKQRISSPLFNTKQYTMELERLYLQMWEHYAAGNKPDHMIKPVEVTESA
Put plainly: Inhibition of OGT (unknown origin) using UDP-GlcNAc as substrate measured after 2 hrs by UDP-Glo luminescence assay.

Assay [2] deals with T2, UDP-N-acetylglucosamine--peptide N-acetylglucosaminyltransferase 110 kDa subunit (Homo sapiens) (UniProt O15294).
T2 sequence (whole entry): T1 sequence (O15294 whole entry)
Put plainly: Inhibition of OGT (unknown origin) at 1 mM using UDP-GlcNAc as substrate measured after 2 hrs by UDP-Glo luminescence assay relative to control. In a few lines: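 Single-point OGT inhibition at 1 mM, read by UDP-Glo glycosyltransferase assay (UDP released from UDP-GlcNAc donor).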

In assay [3] the target is T2, UDP-N-acetylglucosamine--peptide N-acetylglucosaminyltransferase 110 kDa subunit (Homo sapiens). Put plainly: Competitive inhibition of OGT (unknown origin) at 0.5 mM in presence of RBL_2_410_422 peptide by microarray analysis. In a few lines:
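Peptide microarray with immobilized RBL-2_410–422 as OGT acceptor; inhibitor peptide present at 0.5 mM, water in parallel control. O-GlcNAcylation followed in real time by FITC-labelled antibody binding to O-GlcNAcylated RBL-2_410–422.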

As to `CC(C)[C@H](NC(=O)[C@@H](N)CCCNC(=N)N)C(=O)N1CCC[C@H]1C(=O)N[C@@H](CO)C(=O)N[C@@H](CCC(=O)NCCOC[C@H]1O[C@@H](n2ccc(=O)[nH]c2=O)[C@H](O)[C@@H]1O)C(=O)N[C@@H](CCC(N)=O)C(=O)N[C@@H](CO)C(N)=O` (H-RVPSE(X2)QS-NH2), the IC50 in assay [1] is greater than 1000 µM.

Take `CCOC(=O)C1CCC(CNC(=O)c2cc(=O)[nH]c3ccccc23)CC1` (stereo unspecified): in assay [2], the inhibition was 90%.

`O=C(NCc1ccccc1)c1cc(O)nc2ccccc12` had an inhibition in assay [2] of 90%.

In the case of `Nc1ccc(CNC(=O)c2cc(=O)[nH]c3ccccc23)cc1`, the inhibition in assay [2] was 90%.

Turning to `O=C(O)c1ccc(CNC(=O)c2cc(=O)[nH]c3ccccc23)cc1`, the inhibition in assay [2] stood at 90%.

In assay [2], `CCOC(=O)c1ccc(CNC(=O)c2cc(=O)[nH]c3ccccc23)cc1` gave an inhibition of 90%.

Regarding `O=C(O)CNC(=O)c1cc(=O)[nH]c2ccccc12`, in assay [2], the inhibition was 90%.

Consider `O=C(NCc1ccccc1Cl)c1cc(O)nc2ccccc12`, for which the inhibition in assay [2] was determined as 90%.

As to H-CVTPVATA-NH2, the midpoint of inhibition in assay [1], the IC50, lay at 385 µM.

As for `CC(C)(C)OC(=O)CCNC(=O)c1cc(=O)[nH]c2ccccc12`, the inhibition in assay [2] worked out at 90%.

In assay [2], `COc1ccc(CNC(=O)c2cc(=O)[nH]c3ccccc23)cc1` displayed an inhibition of 90%.

For `CCc1nnc(NC(=O)c2cc(=O)[nH]c3ccccc23)s1`, the inhibition in assay [2] amounted to 90%.

In turn, `CC(C)(C)OC(=O)CNC(=O)c1cc(=O)[nH]c2ccccc12` gave an inhibition in assay [2] of 90%.

As for `CCNC(=O)CCNC(=O)c1ccc(NC(=O)c2cc(=O)[nH]c3ccccc23)cc1`, the inhibition in assay [2] was determined as 90%.

As for `O=C(NCc1ccc2c(c1)OCCO2)c1cc(=O)[nH]c2ccccc12`, in assay [2], the inhibition stood at 90%.

Consider `O=C(O)c1cc(O)nc2ccccc12`, for which the inhibition in assay [2] was 90%.

Consider `CC(C)[C@H](NC(=O)[C@@H](N)CS)C(=O)N[C@H](C(=O)N1CCC[C@H]1C(=O)N[C@H](C(=O)N[C@@H](CCC(=O)NC[C@H]1O[C@@H](n2ccc(=O)[nH]c2=O)[C@H](O)[C@@H]1O)C(=O)N[C@H](C(=O)N[C@@H](C)C(N)=O)[C@@H](C)O)C(C)C)[C@@H](C)O` (H-CVTPVE(X1)TA-NH2), for which the concentration for half-maximal inhibition (IC50) in assay [1] worked out at 297 µM.

The compound `CC(C)[C@H](NC(=O)[C@@H](N)CCCNC(=N)N)C(=O)N1CCC[C@H]1C(=O)N[C@@H](CO)C(=O)N[C@@H](CCC(=O)NC[C@H]1O[C@@H](n2ccc(=O)[nH]c2=O)[C@H](O)[C@@H]1O)C(=O)N[C@@H](CCC(N)=O)C(=O)N[C@@H](CO)C(N)=O` (H-RVPSE(X1)QS-NH2) displayed an IC50 in assay [1] greater than 1000 µM.

In assay [2], `COc1ccc(CNC(=O)c2cc(=O)[nH]c3ccccc23)cc1OC` yielded an inhibition of 90%.

The compound `NS(=O)(=O)c1ccc(CNC(=O)c2cc(O)nc3ccccc23)cc1` yielded an inhibition in assay [2] of 90%.

For `CCOC(=O)CCCNC(=O)c1cc(=O)[nH]c2ccccc12`, the inhibition in assay [2] amounted to 90%.

Consider `CC(C)[C@H](NC(=O)[C@@H](N)CS)C(=O)N[C@H](C(=O)N1CCC[C@H]1C(=O)N[C@H](C(=O)N[C@@H](CCCCNC(=O)c1ccc(CNC(=O)c2cc(=O)[nH]c3ccccc23)cc1)C(=O)N[C@H](C(=O)N[C@@H](C)C(N)=O)[C@@H](C)O)C(C)C)[C@@H](C)O` (H-CVTPVK([4Amb-X4])TA-NH2), for which the IC50 in assay [1] came out at 117 µM.

In assay [2], `O=C(NCC1CCC(C(=O)O)CC1)c1cc(=O)[nH]c2ccccc12` (stereo unspecified) registered an inhibition of 90%.

Take `O=C(O)CCNC(=O)c1ccc(NC(=O)c2cc(=O)[nH]c3ccccc23)cc1`: the inhibition in assay [2] was 90%.

On to `O=C(O)CCCNC(=O)c1cc(=O)[nH]c2ccccc12`, for which, in assay [2], the inhibition amounted to 90%.

As to H-RVPSAQS-NH2, the IC50 in assay [1] worked out at 193 µM.

Consider `O=C(O)CCNC(=O)c1cc(=O)[nH]c2ccccc12`, for which the inhibition in assay [2] was 90%.

For H-KENSPCVTPVATA-OH, the inhibition result in assay [3] was “Active”.

The compound `CC(C)[C@H](NC(=O)[C@@H](N)CS)C(=O)N[C@H](C(=O)N1CCC[C@H]1C(=O)N[C@H](C(=O)N[C@@H](CCC(=O)NCCOC[C@H]1O[C@@H](n2ccc(=O)[nH]c2=O)[C@H](O)[C@@H]1O)C(=O)N[C@H](C(=O)N[C@@H](C)C(N)=O)[C@@H](C)O)C(C)C)[C@@H](C)O` (H-CVTPVE(X2)TA-NH2) had a half-maximal inhibitory concentration (IC50) in assay [1] greater than 1000 µM.

Compound `Nc1ccccc1CNC(=O)c1cc(=O)[nH]c2ccccc12` showed an inhibition in assay [2] of 90%.

For the compound `CC(C)[C@H](NC(=O)[C@@H](N)CS)C(=O)N[C@H](C(=O)N1CCC[C@H]1C(=O)N[C@H](C(=O)N[C@@H](CCC(=O)NCCOCCOC[C@H]1O[C@@H](n2ccc(=O)[nH]c2=O)[C@H](O)[C@@H]1O)C(=O)N[C@H](C(=O)N[C@@H](C)C(N)=O)[C@@H](C)O)C(C)C)[C@@H](C)O` (H-CVTPVE(X3)TA-NH2), the 50% inhibitory concentration (IC50) in assay [1] came to 493 µM.
